Screening data deposited in PubChem BioAssay by The Scripps Research Institute Molecular Screening Center.
Most compounds without a hit are left out; they make up all but 1.9% or so of the library.
CHRM5 agonist: CHRM5 agonism in calcium assay. CHO-K1 hM5 cells, Fluo-8 calcium fluorescence; 0% DMSO wells, 100% maximal acetylcholine response. hit rate 0.19% among 360,000. P08912. AID 624037. activation, % at 3 µM;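 active = activation above the run's mean over test compounds plus 3 SD, cut at about 23% in these data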;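 note: signal is peak over basal fluorescence ratio across the kinetic read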
Target sequence (P08912 whole entry, looked up): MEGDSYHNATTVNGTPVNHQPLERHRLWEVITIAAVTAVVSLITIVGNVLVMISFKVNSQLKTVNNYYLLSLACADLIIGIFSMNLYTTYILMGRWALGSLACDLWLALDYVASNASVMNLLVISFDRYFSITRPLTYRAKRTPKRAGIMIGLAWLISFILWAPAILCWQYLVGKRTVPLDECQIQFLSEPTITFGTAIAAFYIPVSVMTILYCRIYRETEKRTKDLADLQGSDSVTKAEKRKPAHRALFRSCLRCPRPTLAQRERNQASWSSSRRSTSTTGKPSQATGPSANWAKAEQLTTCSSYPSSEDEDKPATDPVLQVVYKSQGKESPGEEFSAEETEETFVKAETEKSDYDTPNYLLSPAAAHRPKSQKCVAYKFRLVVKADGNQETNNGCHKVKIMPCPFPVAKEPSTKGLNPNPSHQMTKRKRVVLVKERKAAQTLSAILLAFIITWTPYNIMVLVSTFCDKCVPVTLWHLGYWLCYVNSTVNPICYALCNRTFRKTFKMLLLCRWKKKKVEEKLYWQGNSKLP
M4 antag: CHRM4 antagonism in calcium assay | inhibition, % at 3 µM | hit rate 0.73% among 360,000 | P08173 | CHO-hM4 cells, ACh EC80, Fluo-8 calcium fluorescence;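 active = inhibition above its plate's cutoff, the mean inhibition of sample wells plus 3 SD, cut at about 27% in these data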
M4 ag: agonists of human muscarinic M4 receptor (CHRM4); hit rate 0.14% among 360,000; activation, % at 3 µM; CHO-K1 hM4/Gqi5, Fluo-8 calcium fluorescence; vehicle 0%, full acetylcholine response 100%; AID 624127;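 active = activation above the run mean over all test wells plus 3 SD, cut at about 32% in these data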;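 note: peak over basal fluorescence ratio per well then scaled between controls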
CHRM5 antagonist: blocks acetylcholine activation of human M5 receptor. CHO-hM5 cells, Fluo-8 calcium fluorescence, ACh EC80. inhibition, % at 3 µM. hit rate 0.59% among 360,000. AID 624040;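 active = inhibition above a per-plate cutoff, the mean of that plate's test compounds plus 3 SD, cut at about 27% in these data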
M4 PAM: potentiates acetylcholine response at human M4 receptor; CHO-K1 hM4/Gqi5, Fluo-8 calcium fluorescence, ACh EC20; 0% = ACh EC20, 100% = maximal ACh; activation, % at 3 µM; P08173; hit rate 0.4% among 360,000;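 active = activation above its plate's cutoff, the mean activation of sample wells plus 3 SD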
CHRM5 PAM: positive allosteric modulators of human muscarinic M5 receptor. activation, % at 3 µM. hit rate 0.3% among 360,000. CHO-K1 hM5, Fluo-8 calcium, ACh EC20 PAM; 0% = ACh EC20, 100% = ACh EC100. P08912;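 active = activation above the run cutoff, the mean activation of all test compounds plus 3 SD, cut at about 18% in these data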
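Assay system: CHO-K1 hM5 cells / Incubation: Fluo-8 loading 80 min at 37 °C plus 30 min room temperature / Technique: Fluo-8 calcium dye fluorescence, kinetic read / Repeats: single replicate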
Hits are given with their value.

Screening O=C1NC(=S)S/C1=C\C=C\c1ccc([N+](=O)[O-])o1 returned CHRM5 agonist 26, M4 antag 68, M4 ag inactive, CHRM5 antagonist 48, M4 PAM inactive and CHRM5 PAM inactive.
For O=C(NCc1ccccc1)c1ccc(F)c(F)c1 the results were CHRM5 agonist inactive, M4 antag inactive, M4 ag inactive, CHRM5 antagonist inactive, M4 PAM 20 and CHRM5 PAM inactive.
`CSc1ccc(CN2CCC(Oc3ccc(C(=O)N4CCCC4)cc3)CC2)cc1` gave CHRM5 agonist inactive, M4 antag 29, M4 ag inactive, CHRM5 antagonist inactive, M4 PAM inactive and CHRM5 PAM inactive.
Screening O=C(O)c1ccccc1O returned CHRM5 agonist 26.2, M4 antag inactive, M4 ag inactive, CHRM5 antagonist inactive, M4 PAM inactive and CHRM5 PAM inactive.
Screening CC1Nc2ncnc(N3CCOCC3)c2N(Cc2ccc(Cl)cc2)C1=O (centres undefined) returned CHRM5 agonist inactive, M4 antag inactive, M4 ag inactive, CHRM5 antagonist inactive, M4 PAM inactive and CHRM5 PAM inactive.
Cc1nn(-c2ccccc2)c2nc(=O)n(-c3ccccc3)cc12 was read as CHRM5 agonist inactive, M4 antag inactive, M4 ag inactive, CHRM5 antagonist inactive, M4 PAM inactive and CHRM5 PAM inactive.
COc1cc(NC(=O)COC(=O)c2ccccc2F)cc(OC)c1 was read as CHRM5 agonist inactive, M4 antag 29, M4 ag inactive, CHRM5 antagonist inactive, M4 PAM inactive and CHRM5 PAM inactive.
For C=CCNC(=S)N/N=C/c1ccc(-c2ccc(Cl)cc2Cl)o1 the results were CHRM5 agonist inactive, M4 antag inactive, M4 ag inactive, CHRM5 antagonist inactive, M4 PAM inactive and CHRM5 PAM inactive.
`CC(Sc1nnc(N)s1)C(=O)NC1CCCCC1C` (centres undefined) gave CHRM5 agonist inactive, M4 antag inactive, M4 ag inactive, CHRM5 antagonist inactive, M4 PAM inactive and CHRM5 PAM inactive.
`CC(C)C[C@@H](COCc1ccc(C(F)(F)F)cc1)N1CCN(C(=O)c2ccc(C(F)(F)F)cc2)CCC1=O` gave CHRM5 agonist inactive, M4 antag inactive, M4 ag inactive, CHRM5 antagonist inactive, M4 PAM inactive and CHRM5 PAM inactive.
Screening O=C(NC(=S)Nc1ccccc1N1CCCCC1)c1ccccc1 returned CHRM5 agonist inactive, M4 antag inactive, M4 ag inactive, CHRM5 antagonist inactive, M4 PAM 18.2 and CHRM5 PAM 18.7.
For COc1ccc(CN2CCNC(=O)C2CC(=O)NC2CCCCCCC2)cc1OC (centres undefined) the results were CHRM5 agonist inactive, M4 antag 36, M4 ag inactive, CHRM5 antagonist inactive, M4 PAM inactive and CHRM5 PAM inactive.
Screening CCOC(=O)C1(CCOc2ccccc2)CCN(Cc2ccc(O)c(OCC)c2)CC1 returned CHRM5 agonist inactive, M4 antag inactive, M4 ag inactive, CHRM5 antagonist 31.0, M4 PAM inactive and CHRM5 PAM inactive.
Screening CCCCc1ccc(NC(=O)CSc2nc3ncccc3[nH]2)cc1 returned CHRM5 agonist inactive, M4 antag 32.8, M4 ag inactive, CHRM5 antagonist inactive, M4 PAM inactive and CHRM5 PAM inactive.
Screening Cn1c(=O)c2[nH]c(CCCCc3nc4ccccc4[nH]3)nc2n(C)c1=O returned CHRM5 agonist inactive, M4 antag inactive, M4 ag inactive, CHRM5 antagonist inactive, M4 PAM inactive and CHRM5 PAM inactive.
For COc1ccc(CN(Cc2cccnc2)C(=S)NCCc2ccccc2)cc1OC the results were CHRM5 agonist inactive, M4 antag inactive, M4 ag inactive, CHRM5 antagonist inactive, M4 PAM inactive and CHRM5 PAM inactive.
`O=C(/C=C/c1ccco1)N1CCC(Cc2ccccc2)CC1` gave CHRM5 agonist inactive, M4 antag inactive, M4 ag inactive, CHRM5 antagonist inactive, M4 PAM inactive and CHRM5 PAM inactive.
For COc1ccc(Nc2ncnc3c2cnn3-c2cccc(C)c2)cc1OC the results were CHRM5 agonist inactive, M4 antag inactive, M4 ag inactive, CHRM5 antagonist inactive, M4 PAM inactive and CHRM5 PAM inactive.
Cc1ccccc1Cc1c(C)nc2nc(SCC(=O)NCCCN3CCCC3)nn2c1C was read as CHRM5 agonist inactive, M4 antag inactive, M4 ag inactive, CHRM5 antagonist inactive, M4 PAM inactive and CHRM5 PAM inactive.
For Cc1ccc(-n2c(CSc3nc(C)cc(C)n3)nnc2SCC(=O)Nc2nccs2)cc1 the results were CHRM5 agonist inactive, M4 antag 38, M4 ag inactive, CHRM5 antagonist inactive, M4 PAM inactive and CHRM5 PAM inactive.
Cc1ccc(CN2CCN(Cc3ccc(-n4cccn4)cc3C)CC2CCO)cc1 (centres undefined) was read as CHRM5 agonist inactive, M4 antag inactive, M4 ag inactive, CHRM5 antagonist inactive, M4 PAM inactive and CHRM5 PAM inactive.
`O=C(/C=C/c1cccc(F)c1)Nc1ccc(S(=O)(=O)N2CCOCC2)cc1` gave CHRM5 agonist inactive, M4 antag inactive, M4 ag inactive, CHRM5 antagonist inactive, M4 PAM inactive and CHRM5 PAM 19.
Cc1cccc2cc(C#N)c(NCCCNS(=O)(=O)c3ccc(Cl)cc3)nc12 was read as CHRM5 agonist inactive, M4 antag inactive, M4 ag inactive, CHRM5 antagonist inactive, M4 PAM inactive and CHRM5 PAM inactive.
`CN(C(=O)Cn1cc(C(F)(F)F)cc(Cl)c1=O)C1CCS(=O)(=O)C1` (centres undefined) gave CHRM5 agonist inactive, M4 antag inactive, M4 ag inactive, CHRM5 antagonist inactive, M4 PAM inactive and CHRM5 PAM inactive.
`Fc1ccc2[nH]c3c(NCc4ccccc4)ncnc3c2c1` gave CHRM5 agonist inactive, M4 antag inactive, M4 ag inactive, CHRM5 antagonist 37, M4 PAM inactive and CHRM5 PAM inactive.
Screening Cc1c(N=Cc2c(O)n(C)c(=O)c3ccccc23)c(=O)n(-c2ccccc2)n1C returned CHRM5 agonist inactive, M4 antag inactive, M4 ag inactive, CHRM5 antagonist inactive, M4 PAM inactive and CHRM5 PAM inactive.
Cc1ccc(S(=O)(=O)N(C)C)cc1NC(=O)c1cc(-c2ccncc2)nc2ccccc12 was read as CHRM5 agonist inactive, M4 antag inactive, M4 ag inactive, CHRM5 antagonist inactive, M4 PAM inactive and CHRM5 PAM inactive.
